According to ChEMBL document CHEMBL3593187, “Modified quaternary ammonium salts as potential antimalarial agents” (Bioorg Med Chem, 2015):

Experiments:
[1] = Selectivity index, ratio of IC50 for HMEC1 to IC50 for chloroquine-resistant Plasmodium falciparum W2
How it was run: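 Selectivity index is the IC50 on HMEC-1 divided by the IC50 on W2. HMEC-1 cells were grown in MCDB 131 with 10% FCS, EGF, hydrocortisone and Hepes, then given serial dilutions for 72 h at 37 °C in 5% CO2. MTT was added for 3 h, formazan was dissolved in SDS/DMF lysis buffer at pH 4.7, and absorbance was read at 550/650 nm. Each test was run in triplicate at least three times.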

Plasmodium falciparum [2] = experiment: Antiplasmodial activity against chloroquine-resistant Plasmodium falciparum W2 assessed as inhibition of parasite growth after 72 hrs by parasite lactate dehydrogenase assay; type: functional, organism-based; conditions: W2, 72 h
How it was run: (§1)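 Asynchronous P. falciparum cultures (parasitaemia 1–1.5%, 1% final haematocrit, human type A-positive erythrocytes) in RPMI 1640 with 1% AlbuMaxII, 0.01% hypoxanthine, 20 mM Hepes and 2 mM glutamine. Cultures were exposed to serial dilutions (10 mg/mL stocks in water or DMSO) for 72 h at 37 °C under 1% O2/5% CO2/94% N2. Growth was read as pLDH activity (OD650), and IC50 is the mean ± SD of ≥3 independent experiments in duplicate.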

[3] = Cytotoxicity against HMEC1 assessed as inhibition of cell proliferation after 72 hrs by MTT assay; conditions: Homo sapiens, HMEC-1, 72 h
How it was run: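 HMEC-1 cells grown in MCDB 131 with 10% fetal calf serum, 10 ng/mL EGF, hydrocortisone, 2 mM glutamine and 20 mM Hepes. Serial compound dilutions, 72 h at 37 °C in 5% CO2, then MTT for 3 h. Formazan dissolved in SDS/DMF lysing buffer (pH 4.7), read at 550 nm (ref 650 nm). IC50 from triplicates, at least three runs.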

Plasmodium falciparum [4] = experiment: Antiplasmodial activity against chloroquine-sensitive Plasmodium falciparum D10 assessed as inhibition of parasite growth after 72 hrs by parasite lactate dehydrogenase assay; type: functional, organism-based; conditions: D10, 72 h; how it was run: as §1
[5] = Selectivity index, ratio of IC50 for HMEC1 to IC50 for chloroquine-sensitive Plasmodium falciparum D10
How it was run: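 Ratio of HMEC-1 IC50 (72 h MTT) to D10 IC50. […] Serial dilutions (final DMSO ≤1%), 72 h at 37 °C under 1% O2/5% CO2/94% N2. Growth read as pLDH activity (OD650). Mean of ≥3 experiments in duplicate.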

Plasmodium falciparum [6] = experiment: Resistance index, ratio of IC50 for chloroquine-resistant Plasmodium falciparum W2 to IC50 for chloroquine-sensitive Plasmodium falciparum D10; type: functional
How it was run: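 Resistance index is the IC50 against W2 divided by the IC50 against D10. Each IC50 came from a 72 h pLDH growth assay (OD650) on asynchronous cultures at 1% haematocrit and 37 °C, with ≥3 independent experiments in duplicate.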

C/C=C/C=C/C=C/C[N+](C)(CCCCCCCCCCCC)Cc1ccccc1.[I-] (centres undefined)
Ratio IC50 [1]: 18
IC50 (Plasmodium falciparum [2]): 0.33 µM
IC50 [3]: 5.9 µM
IC50 (Plasmodium falciparum [4]): 0.25 µM
Ratio IC50 [5]: 23
Ratio IC50 (Plasmodium falciparum [6]): 1.2

C/C=C/C=C/C=C/C[N+](C)(CCCCCCCCCCCCCCCC)Cc1ccccc1 (centres undefined)
IC50 (Plasmodium falciparum [2]): > 8.63 µM
IC50 [3]: 5.99 µM
IC50 (Plasmodium falciparum [4]): > 8.63 µM

C/C=C/C=C/C=C/C[N+](C)(C)CCCCCCCCCCCCCCCCCC.[I-]
Ratio IC50 [1]: 10
IC50 (Plasmodium falciparum [2]): 1.53 µM
IC50 [3]: 16.7 µM
IC50 (Plasmodium falciparum [4]): 1.15 µM
Ratio IC50 [5]: 14
Ratio IC50 (Plasmodium falciparum [6]): 1.3

C/C=C/C=C/C=C/C[N+](C)(CCCCCCCCCCCCCCCCCC)Cc1ccccc1.[I-] (centres undefined)
Ratio IC50 [1]: 11
IC50 (Plasmodium falciparum [2]): 0.61 µM
IC50 [3]: 7.02 µM
IC50 (Plasmodium falciparum [4]): 0.45 µM
Ratio IC50 [5]: 15
Ratio IC50 (Plasmodium falciparum [6]): 1.3

C/C=C/C=C/C=C/C[N+](C)(CCCCCCCCCCCCC)Cc1ccccc1.[I-] (centres undefined)
Ratio IC50 [1]: 41
IC50 (Plasmodium falciparum [2]): 0.52 µM
IC50 [3]: 21.2 µM
IC50 (Plasmodium falciparum [4]): 0.87 µM
Ratio IC50 [5]: 24
Ratio IC50 (Plasmodium falciparum [6]): 0.6

C/C=C/C=C/C=C/C[N+](C)(C)CCCCCCCCCCCCCCCC.[I-]
Ratio IC50 [1]: 7
IC50 (Plasmodium falciparum [2]): 0.95 µM
IC50 [3]: 7.07 µM
IC50 (Plasmodium falciparum [4]): 0.62 µM
Ratio IC50 [5]: 11
Ratio IC50 (Plasmodium falciparum [6]): 1.5

C/C=C/C=C/C=C/C(=O)O
IC50 (Plasmodium falciparum [2]): > 28.4 µM
IC50 (Plasmodium falciparum [4]): > 28.4 µM

C/C=C/C=C/C=C/C[N+](C)(C)CCCCCCCCCCCCCC.[I-]
Ratio IC50 [1]: 14
IC50 (Plasmodium falciparum [2]): 0.53 µM
IC50 [3]: 7.89 µM
IC50 (Plasmodium falciparum [4]): 0.21 µM
Ratio IC50 [5]: 36
Ratio IC50 (Plasmodium falciparum [6]): 2.5

C/C=C/C=C/C=C/C[N+](C)(C)CCCCCCCCCCCCC.[I-]
Ratio IC50 [1]: 8
IC50 (Plasmodium falciparum [2]): 0.63 µM
IC50 [3]: 5.63 µM
IC50 (Plasmodium falciparum [4]): 0.36 µM
Ratio IC50 [5]: 15
Ratio IC50 (Plasmodium falciparum [6]): 1.7

CCCCCCCCCCCC[N+](C)(C)CCCCCCCC.[Br-]
Ratio IC50 [1]: 18
IC50 (Plasmodium falciparum [2]): 0.48 µM
IC50 [3]: 8.69 µM
IC50 (Plasmodium falciparum [4]): 0.19 µM
Ratio IC50 [5]: 44
Ratio IC50 (Plasmodium falciparum [6]): 2.5

CCN(CC)CCCC(C)Nc1ccnc2cc(Cl)ccc12 (centres undefined) [CHLOROQUINE]
IC50 [3]: > 20 µM

C/C=C/C=C/C=C/C[N+](C)(CCCCCCCCCCCCCC)Cc1ccccc1.[I-] (centres undefined)
Ratio IC50 [1]: 75
IC50 (Plasmodium falciparum [2]): 0.31 µM
IC50 [3]: 23 µM
IC50 (Plasmodium falciparum [4]): 0.22 µM
Ratio IC50 [5]: 102
Ratio IC50 (Plasmodium falciparum [6]): 1.4

C/C=C/C=C/C=C/C[N+](C)(C)CCCCCCCCCCCC.[I-]
IC50 (Plasmodium falciparum [2]): 4.71 µM
IC50 [3]: > 20 µM
IC50 (Plasmodium falciparum [4]): 4.28 µM
Ratio IC50 (Plasmodium falciparum [6]): 1.1
